Active and inactive are the calls of the source.
How the values were obtained:
HUVEC [1] = experiment: Effect on pro-angiogenic property in human umbilical cord derived endothelial colony forming cells assessed as formation of capillary network on matrigel at 2.5 to 500 nM; format: functional, cell-based; settings: dose 2.5-500 nM
In short: (§1)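 Drug- or vehicle-pretreated ECFCs seeded at 5,000 cells/well on phenol-red-free growth-factor-reduced Matrigel in duplicate; after 24 hr stained with 5 μg/mL calcein 5 min at 37°C, imaged at 2.5×. Total tube length expressed as percentage of vehicle control ±SEM, three independent experiments.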

HUVEC [2] = experiment: Effect on pro-angiogenic property in human umbilical cord derived endothelial colony forming cells assessed as increase in SHH level by qRT-PCR analysis; format: functional, cell-based
HUVEC [3] = experiment: Effect on pro-angiogenic property in human umbilical cord derived endothelial colony forming cells assessed as cell migration treated for 10 hrs measured by crystal violet staining analysis based gap closure assay; format: functional; settings: dose 2.5-20 nM
HUVEC [4] = experiment: Effect on pro-angiogenic property in human umbilical cord derived endothelial colony forming cells assessed as increase in DLL1 level by qRT-PCR analysis; format: functional, cell-based
HUVEC [5] = experiment: Effect on pro-angiogenic property in human umbilical cord derived endothelial colony forming cells assessed as cell migration treated at 330 nM for 10 hrs measured by crystal violet staining analysis based gap closure assay; format: functional
HUVEC [6] = experiment: Effect on pro-angiogenic property in human umbilical cord derived endothelial colony forming cells assessed as formation of capillary network on matrigel at 330 nM; format: functional, cell-based; in short: as §1

Measured: Activity

Cc1[nH]c2ccccc2c1CCNCc1ccc(/C=C/C(=O)NO)cc1
active: HUVEC [1] Dose-Dependent Effect | HUVEC [2] | HUVEC [3] Dose-Dependent Effect | HUVEC [4]

CC(/C=C/C(=O)NO)=C\[C@@H](C)C(=O)c1ccc(N(C)C)cc1
active: HUVEC [5] | HUVEC [6]

From ChEMBL document CHEMBL5674876, “Epigenetic Activation of Pro-angiogenic Signaling Pathways in Human Endothelial Progenitors Increases Vasculogenesis” (Stem Cell Reports, 2017)
